In ChEMBL document CHEMBL4017539, “Oral Delivery of Propofol with Methoxymethylphosphonic Acid as the Delivery Vehicle” (J Med Chem, 2017):

How the values were obtained:
Mus musculus [1] = assay: Anesthetic activity in ICR mouse assessed as onset time for loss of righting reflex at 200 mg equiv/kg parent drug administered via oral gavage; format: functional
Summary of the method: (§1)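 Male and female ICR mice (20 ± 2 g), fasted overnight, dosed by gavage in 10% DMSO, 20% Solutol HS-15, 70% saline (n = 10/group for diastereoisomeric mixtures, n = 6/group for single diastereoisomers). Mice were placed on their backs until righting stopped. Read-outs were onset of LORR, anesthetic duration, percent with LORR and percent mortality per group.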

[2] = Toxicity in ICR mouse assessed as death at 200 mg equiv/kg parent drug administered via oral gavage relative to control; conditions: in vivo; summary of the method: as §1
Mus musculus [3] = assay: Anesthetic activity in ICR mouse assessed as loss of righting reflex at 200 mg equiv/kg parent drug administered via oral gavage relative to control; format: functional; summary of the method: as §1
Mus musculus [4] = assay: Anesthetic activity in ICR mouse assessed as anesthetic duration time at 200 mg equiv/kg parent drug administered via oral gavage; format: functional; summary of the method: as §1
[5] = AUC (0 to t) in Beagle dog at 0.2 mg/kg, iv administered as single bolus dose by LC-MS/MS analysis; format: ADME, organism-based, Canis lupus familiaris; conditions: in vivo
[6] = Cmax in Beagle dog at 0.2 mg/kg, iv administered as single bolus dose by LC-MS/MS analysis; format: ADME, organism-based, Canis lupus familiaris; set-up: dose 0.2 mg/kg, route intravenous; conditions: in vivo
Summary of the method: (§2)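 Beagle dogs (n=3/group) received the parent drug as an intravenous bolus. Heparinized blood was drawn pre-dose and at 2, 5, 10, 20 and 30 min and 1, 2, 4, 6, 8, 10, 12 and 24 h. Plasma was separated by centrifugation at 2–8 °C and stored at -80 °C. Parent drug was measured by LC-MS/MS, and parameters were derived by non-compartmental analysis.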

[7] = Half life in Beagle dog at 0.2 mg/kg, iv administered as single bolus dose by LC-MS/MS analysis; format: ADME, organism-based, Canis lupus familiaris; conditions: in vivo; summary of the method: as §2
[8] = Toxicity in ICR mouse assessed as death at 100 mg equiv/kg parent drug administered via oral gavage relative to control; conditions: in vivo; summary of the method: as §1
Mus musculus [9] = assay: Anesthetic activity in ICR mouse assessed as anesthetic duration time at 100 mg equiv/kg parent drug administered via oral gavage; format: functional; summary of the method: as §1
Mus musculus [10] = assay: Anesthetic activity in ICR mouse assessed as onset time for loss of righting reflex at 100 mg equiv/kg parent drug administered via oral gavage; format: functional; summary of the method: as §1
Mus musculus [11] = assay: Anesthetic activity in ICR mouse assessed as loss of righting reflex at 100 mg equiv/kg parent drug administered via oral gavage relative to control; format: functional; summary of the method: as §1
[12] = AUC (0 to t) in Beagle dog at 2 mg/kg, iv administered as single bolus dose by LC-MS/MS analysis; format: ADME, organism-based, Canis lupus familiaris; conditions: in vivo
[13] = Cmax in Beagle dog at 2 mg/kg, iv administered as single bolus dose by LC-MS/MS analysis; format: ADME, organism-based, Canis lupus familiaris; set-up: dose 2 mg/kg, route intravenous; conditions: in vivo
Summary of the method: (§3)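 Beagle dogs (n=3/group) received a single i.v. bolus of parent drug, then after a one-week washout received the prodrug i.g. in 5% DMSO, 5% Solutol HS-15 (30%, w/v), 90% saline. Heparinized blood was taken to 24 h, and plasma was obtained at 2–8 °C and stored at -80 °C. Parent drug was measured by LC-MS/MS and analysed non-compartmentally. Oral bioavailability was oral versus i.v. exposure to the active compound.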

[14] = Half life in Beagle dog at 2 mg/kg, iv administered as single bolus dose by LC-MS/MS analysis; format: ADME, organism-based, Canis lupus familiaris; conditions: in vivo; summary of the method: as §3
[15] = Half life in Beagle dog at 1 mg/kg, iv administered as single bolus dose by LC-MS/MS analysis; format: ADME, organism-based, Canis lupus familiaris; conditions: in vivo; summary of the method: as §3
[16] = Cmax in Beagle dog at 1 mg/kg, iv administered as single bolus dose by LC-MS/MS analysis; format: ADME, organism-based, Canis lupus familiaris; set-up: dose 1 mg/kg, route intravenous; conditions: in vivo; summary of the method: as §3
[17] = Oral bioavailability in Beagle dog at 10 mg/kg by LC-MS/MS analysis; format: ADME, organism-based, Canis lupus familiaris; conditions: in vivo; summary of the method: as §3
[18] = AUC (0 to t) in Beagle dog at 10 mg/kg, po by LC-MS/MS analysis; format: ADME, organism-based, Canis lupus familiaris; conditions: in vivo
[19] = Half life in Beagle dog at 10 mg/kg, po by LC-MS/MS analysis; format: ADME, organism-based, Canis lupus familiaris; conditions: in vivo; summary of the method: as §3
[20] = AUC (0 to t) in Beagle dog at 1 mg/kg, iv administered as single bolus dose by LC-MS/MS analysis; format: ADME, organism-based, Canis lupus familiaris; conditions: in vivo
[21] = Cmax in Beagle dog at 10 mg/kg, po by LC-MS/MS analysis; format: ADME, organism-based, Canis lupus familiaris; set-up: dose 10 mg/kg, route oral; conditions: in vivo; summary of the method: as §3
in vivo [22] = conditions: Beagle, dog, iv, 3 mg/kg
[23] = Half life in Beagle dog at 3 mg/kg, iv administered as single bolus dose by LC-MS/MS analysis; conditions: in vivo
in vivo [24] = conditions: Beagle, dog, po, 6.9 mg/kg
in vivo [25] = conditions: Beagle, dog, po, 6.9 mg/kg; remark: listed apart in the source
in vivo [26] = conditions: Beagle, dog, iv, 3 mg/kg; remark: listed apart in the source
in vivo [27] = conditions: Beagle, dog, po, 6.9 mg/kg; remark: listed apart in the source
[28] = Half life in Beagle dog at 6.9 mg/kg, po by LC-MS/MS analysis; conditions: in vivo
Mus musculus [29] = assay: Sleep promoting activity in ICR mouse assessed as pentobarbital induced sleep time at 65 mg/kg, po administered 5 mins before pentobarbital injection (reference value: 33 +/- 20 min); format: functional
Summary of the method: (§4)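 Fasted male and female ICR mice (n=10/group) received vehicle or 55, 65 or 75 mg/kg orally in 10% DMSO, 20% Solutol HS-15 (30%, w/v), 70% saline, 5 min before pentobarbital 40 mg/kg i.p. Sleep duration ran from falling asleep to recovery of the righting reflex. Data are mean ± SEM versus vehicle.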

Mus musculus [30] = assay: Sleep promoting activity in po dosed ICR mouse assessed as increase in pentobarbital induced sleep time administered 5 mins before pentobarbital injection; format: functional, organism-based; summary of the method: as §4
Mus musculus [31] = assay: Sleep promoting activity in ICR mouse assessed as pentobarbital induced sleep time at 75 mg/kg, po administered 5 mins before pentobarbital injection (reference value: 33 +/- 20 min); format: functional; summary of the method: as §4

| SMILES | Time (Mus musculus [1]) [min] | mortality [2] [%] | Activity (Mus musculus [3]) [%] | Time (Mus musculus [4]) [min] | other results |
| --- | --- | --- | --- | --- | --- |
| CCOC(=O)C(C)(C)NP(=O)(COC)Oc1c(C(C)C)cccc1C(C)C (stereo unspecified) | 6.74 | 20 | 100 | 115.9 | – |
| COCP(=O)(N[C@@H](C)C(=O)OC(C)C)Oc1c(C(C)C)cccc1C(C)C (stereo partly specified) | 12.7 | 0 | 40 | 59.38 | – |
| C[C@]12CC[C@@H]3c4ccc(O)cc4CC[C@H]3[C@@H]1CC[C@@H]2O [ESTRADIOL] | – | – | – | – | AUC(0-t) [5]: 28 ng·h/mL; Cmax [6]: 76 ng/mL; half-life [7]: 16.2 min |
| COCP(=O)(N[C@@H](C)C(=O)OCc1ccccc1)Oc1c(C(C)C)cccc1C(C)C (stereo partly specified) | 9.34 | 10 | 50 | 94.61 | – |
| CCOC(=O)[C@H](C)N[P@@](=O)(COC)Oc1c(C(C)C)cccc1[C@H](C)C1CC1 | – | – | – | – | mortality [8]: 17%; Time (Mus musculus [9]): 85.23 min; Time (Mus musculus [10]): 4.35 min; Activity (Mus musculus [11]): 100% |
| CCOC(=O)[C@H](C)N[P@@](=O)(COC)Oc1c(C(C)C)cccc1C(C)C | 9.68 | 0 | 33 | 47.24 | – |
| CCOC(=O)[C@H](C)NP(=O)(CO)Oc1c(C(C)C)cccc1C(C)C (stereo partly specified) | 6.91 | 10 | 40 | 19.19 | – |
| CCOC(=O)[C@H](C)NP(=O)(COC)Oc1c(C(C)C)cccc1C(C)C (stereo partly specified) | 4.5 | 10 | 100 | 60.31 | – |
| CCOC(=O)CNP(=O)(COC)Oc1c(C(C)C)cccc1C(C)C (stereo unspecified) | 14.37 | 0 | 70 | 32.48 | – |
| CCc1c2c(nc3ccc(O)cc13)-c1cc3c(c(=O)n1C2)COC(=O)[C@]3(O)CC [7-ETHYL-10-HYDROXYCAMPTOTHECIN] | – | – | – | – | AUC(0-t) [12]: 410 ng·h/mL; Cmax [13]: 983 ng/mL; half-life [14]: 160 min |
| C=CCN1CC[C@]23c4c5ccc(O)c4O[C@H]2C(=O)CC[C@@]3(O)[C@H]1C5 [NALOXONE] | – | – | – | – | half-life [15]: 22.8 min; Cmax [16]: 196 ng/mL; bioavailability [17]: 9.6%; AUC(0-t) [18]: 117 ng·h/mL; half-life [19]: 539 min; AUC(0-t) [20]: 122 ng·h/mL; Cmax [21]: 43 ng/mL |
| CCOC(=O)[C@@H](C)NP(=O)(COC)Oc1c(C(C)C)cccc1C(C)C (stereo partly specified) | 9.48 | 10 | 100 | 44.8 | – |
| CCOC(=O)[C@H](C)N[P@](=O)(COC)Oc1c(C(C)C)cccc1[C@H](C)C1CC1 | – | – | – | – | mortality [8]: 0%; Time (Mus musculus [9]): 107.68 min; Time (Mus musculus [10]): 3.98 min; Activity (Mus musculus [11]): 100% |
| CC(C)c1cccc([C@H](C)C2CC2)c1O [CIPEPOFOL] | – | – | – | – | AUC(0-t) [12]: 417 ng·h/mL; Cmax [13]: 1610 ng/mL; bioavailability [17]: 7.7%; half-life [14]: 12 min; AUC(0-t) [18]: 162 ng·h/mL; half-life [19]: 26.4 min; Cmax [21]: 233 ng/mL |
| CC(C)c1cccc(C(C)C)c1O [PROPOFOL] | – | – | – | – | Cmax (in vivo [22]): 2050 ng/mL; half-life [23]: 12 min; bioavailability (in vivo [24]): 7.3%; AUC(0-t) (in vivo [25]): 102 ng·h/mL; AUC(0-t) (in vivo [26]): 616 ng·h/mL; Cmax (in vivo [27]): 97 ng/mL; half-life [28]: 38.4 min |
| CCOC(=O)[C@H](C)NP(=O)(CN1CCOCC1)Oc1c(C(C)C)cccc1C(C)C (stereo partly specified) | 7.65 | 10 | 60 | 16.18 | – |
| CCOC(=O)[C@H](C)N[P@](=O)(COC)Oc1c(C(C)C)cccc1C(C)C | 4.38 | 0 | 100 | 40.1 | Time (Mus musculus [29]): 69 min; Activity (Mus musculus [30]): Dose-dependent effect; Time (Mus musculus [31]): 82 min |
| COCP(=O)(N[C@@H](C)C(=O)OCC(C)C)Oc1c(C(C)C)cccc1C(C)C (stereo partly specified) | 8.36 | 10 | 100 | 24.47 | – |
| CCOC(=O)[C@H](C)NP(=O)(COC)Oc1c(C(C)C)cccc1[C@H](C)C1CC1 (stereo partly specified) | – | – | – | – | mortality [8]: 50%; Time (Mus musculus [9]): 74.44 min; Time (Mus musculus [10]): 4.49 min; Activity (Mus musculus [11]): 100% |
